The record followed here is ChEMBL document CHEMBL2346495, “Evaluation of HIV-1 inhibition by stereoisomers and analogues of the sesquiterpenoid hydroquinone peyssonol A” (Bioorg Med Chem Lett, 2013).

In general, CC50 refers to the concentration at which the toxic effect on the cells reaches its halfway point. The low end stands for greater toxicity to the cells, the high end for lower toxicity to the cells. A word on the EC50: it is the concentration giving half of the maximal effect.

Series [1] is described as follows: Therapeutic index, ratio of CC50 for human MT2 cells to EC50 for recombinant HIV1 expressing Rep-Rluc Sac II. The format is cell-based. Particulars: read-out: Ratio CC50/EC50. In outline:
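Therapeutic index computed as CC50 (XTT viability of uninfected MT-2 cells, serial dilutions) over EC50 (luciferase output after 5-day infection of MT-2 cells with HIV-1 NL-Rluc in the presence of compounds). Each input is averaged from two to four experiments.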

Series [2] can be described thus: Cytotoxicity against human MT2 cells by XTT assay. The format is cell-based. In outline: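 Uninfected MT-2 cells, run in parallel with the antiviral screen, exposed to serially diluted compounds; viability read by XTT assay. CC50 averaged from two to four experiments.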
In general terms: Tetrazolium dyes change colour on reduction, which living cells bring about.

The test system of series [3] is Human immunodeficiency virus 1. Briefly: Antiviral activity against recombinant HIV1 expressing Rep-Rluc Sac II infected in human MT2 cells after 5 days by luciferase reporter gene assay. The format is functional, organism-based. To be noted: Human immunodeficiency virus 1, MT2, 120 h. In outline:
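MT-2 human lymphocytes infected with recombinant HIV-1 NL-Rluc (Rep-Rluc Sac II) in the presence of compounds; 5-day incubation, then cells processed and virus growth quantified by expressed luciferase. EC50 values averaged from two to four experiments.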
For orientation: In a reporter assay the amount or activity of a reporter protein is the signal.

On to `CC1(C)[C@@H](I)CC[C@@]2(C)[C@H]1CC[C@@]1(C)OC(=O)OC[C@@H]21`, for which the selectivity ratio in series [1] was 6. In series [2], this compound showed a CC50 of 30 µM. Besides, the EC50 in series [3] amounted to 5 µM.
The corresponding values for `CC1=C(Cc2cc(O)c(C=O)cc2O)[C@@]2(C)CC[C@H](Br)C(C)(C)[C@@H]2CC1` are 5, 4 µM and 0.8 µM.
Regarding `Cc1cc(O)c(C=O)cc1O`, in series [1], the selectivity ratio is 3. For the same compound, the midpoint of cytotoxicity in series [2], the CC50, lay at 30 µM. Also, in series [3], the EC50 stood at 10 µM.
The corresponding values for `CC1=CC[C@H]2C(C)(C)[C@@H](Br)CC[C@]2(C)[C@@H]1Cc1cc(O)c(C=O)cc1O` are 4, 4 µM and 0.9 µM.
The corresponding values for `CC(=O)OC[C@H]1[C@@]2(C)CC[C@H](Br)C(C)(C)[C@@H]2CC[C@@]1(C)O` are 8, 90 µM and 10 µM.
For `CC1(C)[C@@H](Br)CC[C@@]2(C)[C@H]1CC[C@@]1(C)Oc3cc(C=O)c(O)cc3C[C@@H]21`, the selectivity ratio in series [1] came to 5. In series [2], this compound returned a CC50 of 5 µM. The EC50 in series [3] came to 1 µM.
The corresponding values for `CC1(C)[C@H]2CC[C@]3(C)OC(=O)OC[C@H]3[C@@]2(C)CC[C@@H]1Br` are above 11, above 100 µM and 9 µM.
The corresponding values for `CC1(C)[C@@H](Cl)CC[C@@]2(C)[C@H]1CC[C@@]1(C)OC(=O)OC[C@@H]21` are 4, 40 µM and 10 µM.
The corresponding values for `CC(=O)OC[C@@H]1[C@@]2(C)CC[C@H](Br)C(C)(C)[C@H]2CC[C@]1(C)O` are 3, 70 µM and 20 µM.
Take `C=C1CC[C@@H]2C(C)(C)[C@@H](Br)CC[C@]2(C)[C@H]1Cc1cc(O)c(C=O)cc1O`: the selectivity ratio in series [1] is 8. Besides, the CC50 in series [2] came to 4 µM. Moreover, the EC50 in series [3] was found to be 0.5 µM.
Turning to `C=C1CC[C@H]2C(C)(C)[C@@H](Br)CC[C@]2(C)[C@H]1Cc1cc(O)c(C=O)cc1O`, in series [1], the selectivity ratio was found to be 4. The compound further returned a CC50 in series [2] of 2 µM. Besides, the EC50 in series [3] stood at 0.5 µM.
The corresponding values for `CC1(C)[C@@H](Br)CC[C@@]2(C)[C@H]1CC[C@@](C)(O)[C@H]2CO` are 44, 90 µM and 2 µM.
The corresponding values for `CC1=CC[C@H]2C(C)(C)[C@@H](Br)CC[C@]2(C)[C@@H]1Cc1cc(O)c(CC(=O)O)cc1O` [PEYSSONOIC ACID A] are above 2, above 100 µM and 50 µM.
The corresponding values for `C=C1CC[C@H]2C(C)(C)[C@@H](Br)CC[C@]2(C)[C@@H]1Cc1cc(O)c(C=O)cc1O` [PEYSSONOL A] are 4, 4 µM and 1 µM.
On to `CC1(C)CCC[C@@]2(C)[C@H]1CC[C@@]1(C)OC(=O)OC[C@@H]21`, for which the selectivity ratio in series [1] stood at 17. The same compound had a CC50 in series [2] of 30 µM. Besides, in series [3], the EC50 was found to be 2 µM.
With `CC1(C)[C@@H](Br)CC[C@]2(C)[C@H]3COC(=O)O[C@]3(C)CC[C@@H]12`, the selectivity ratio in series [1] is above 10. This compound returned a CC50 in series [2] above 100 µM. In addition, the EC50 in series [3] worked out at 10 µM.
The corresponding values for `C=C1CC[C@@H]2C(C)(C)[C@@H](Br)CC[C@]2(C)[C@@H]1Cc1cc(O)c(C=O)cc1O` are 7, 5 µM and 0.7 µM.
The corresponding values for `CC(=O)OC[C@@H]1[C@@]2(C)CC[C@H](Br)C(C)(C)[C@@H]2CC[C@@]1(C)O` are 3, 40 µM and 10 µM.
`CC(=O)OC[C@H]1[C@@]2(C)CC[C@H](Br)C(C)(C)[C@H]2CC[C@]1(C)O`: the selectivity ratio in series [1] was above 2. Besides, the CC50 in series [2] is above 100 µM. Moreover, in series [3], the EC50 was determined as 40 µM.
The corresponding values for `O=Cc1cc(O)c(CC2CCCCC2)cc1O` are above 25, above 100 µM and 4 µM.
The corresponding values for `CC1(C)[C@H]2CC[C@]3(C)OC(=O)OC[C@@H]3[C@@]2(C)CC[C@@H]1Br` are 9, 70 µM and 7 µM.
The corresponding values for `CC1(C)[C@@H](Br)CC[C@@]2(C)[C@H]1CC[C@@]1(C)OC(=O)OC[C@@H]21` are 23, 90 µM and 4 µM.
